In ChEMBL document CHEMBL2321763, “The role of the acidity of N-heteroaryl sulfonamides as inhibitors of bcl-2 family protein-protein interactions” (ACS Med Chem Lett, 2013):
≈ marks a conversion by molar mass, not a printed value.

Legend:
Toledo = assay: Induction of apoptosis in human Toledo cells; type: functional; conditions: read-out: LD50 (the source's name)
[1] = Solubility of compound in fasted state simulated intestinal fluid
Bcl-2-like protein 1 = Bcl-2-like protein 1 (Homo sapiens, UniProt Q07817); assay: Inhibition of Bcl-xL/BAK (unknown origin) interaction
Sequence of Bcl-2-like protein 1 (Q07817 whole entry): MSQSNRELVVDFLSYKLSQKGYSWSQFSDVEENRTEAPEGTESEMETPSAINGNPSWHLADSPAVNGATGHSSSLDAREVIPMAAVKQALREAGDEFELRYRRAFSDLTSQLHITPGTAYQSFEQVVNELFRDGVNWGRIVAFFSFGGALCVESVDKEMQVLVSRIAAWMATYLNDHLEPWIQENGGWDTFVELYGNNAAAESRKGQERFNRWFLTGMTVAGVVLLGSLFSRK

[2] = molecular target: T1, Apoptosis regulator Bcl-2 (Homo sapiens, UniProt P10415); assay: Inhibition of Bcl-2/biotinylated BAK (unknown origin) interaction incubated for 1 hr by surface plasmon resonance analysis
T1 sequence (P10415 whole entry): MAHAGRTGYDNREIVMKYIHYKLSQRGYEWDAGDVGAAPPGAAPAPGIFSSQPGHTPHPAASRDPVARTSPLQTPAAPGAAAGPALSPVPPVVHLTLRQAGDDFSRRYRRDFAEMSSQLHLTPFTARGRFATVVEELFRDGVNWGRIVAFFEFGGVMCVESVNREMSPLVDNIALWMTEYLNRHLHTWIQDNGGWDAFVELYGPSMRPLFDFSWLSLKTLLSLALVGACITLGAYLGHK

[3] = molecular target: T1, Apoptosis regulator Bcl-2; assay: Binding affinity to Bcl-2 (unknown origin) by surface plasmon resonance analysis
[4] = Ratio of compound solubility to ABT-737 solubility in fasted state simulated intestinal fluid; type: physicochemical; conditions: simulated gi fluid
Rattus norvegicus = assay: AUC in Sprague-Dawley rat at 1 mg/kg, iv; type: ADME, organism-based, Plasma; parameters: dose 1 mg/kg, route intravenous; conditions: in vivo
Procedure, shortened: (§1)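 Rats got a single 1 mg/kg iv dose for plasma clearance, AUC and Vdss, and a 10 mg/kg po dose for oral bioavailability (%F). The vehicle was a solution of either 10% PG, 5% cremophor EL and 85% citrate buffer, or 10% PG, Solutol and 40% water for injection.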

[5] = Volume of distribution at steady state in Sprague-Dawley rat at 1 mg/kg, iv and 10 mg/kg, po; type: ADME, organism-based; conditions: in vivo, read-out: Vdss; procedure, shortened: as §1
[6] = Clearance in Sprague-Dawley rat plasma at 1 mg/kg, iv; type: ADME, organism-based; parameters: dose 1 mg/kg, route intravenous; procedure, shortened: as §1
[7] = Oral bioavailability in Sprague-Dawley rat at 10 mg/kg; type: ADME, organism-based; conditions: in vivo; procedure, shortened: as §1

Structure (SMILES)	CC50 (Toledo)	solubility [1]	IC50 (Bcl-2-like protein 1)	IC50 [2]	Kd [3]	Ratio [4]	AUC (Rattus norvegicus)	Vd [5]	clearance [6]	bioavailability [7]
CN(C)CC[C@H](CSc1ccccc1)Nc1ccc(S(=O)(=O)Nc2ncnc3c2CCN(C2CCN(Cc4cc(F)ccc4-c4ccc(Cl)cc4)CC2)C3=O)cc1S(=O)(=O)C(F)(F)F	> 30000 nM	63 µM (≈ 60.5 µg/mL)	22 nM	142 nM	104 nM	–	–	–	–	–
CN(C)CC[C@H](CSc1ccccc1)Nc1ccc(S(=O)(=O)Nc2nc(Cl)nc3c2CCN(C2CCN(Cc4ccccc4-c4ccc(Cl)cc4)CC2)C3)cc1S(=O)(=O)C(F)(F)F	5370 nM	22 µM (≈ 21.2 µg/mL)	20 nM	32 nM	17 nM	–	–	–	–	–
CN(C)CC[C@H](CSc1ccccc1)Nc1ccc(S(=O)(=O)Nc2nc(C(F)(F)F)nc3c2CCN(C2CCN(Cc4ccccc4-c4ccc(Cl)cc4)CC2)C3)cc1S(=O)(=O)C(F)(F)F	3900 nM	36 µM (≈ 35.9 µg/mL)	62 nM	46 nM	10 nM	–	–	–	–	–
O=[N+]([O-])c1cc(S(=O)(=O)Nc2cccc3cc(N4CCN(Cc5ccccc5-c5ccc(Cl)cc5)CC4)ccc23)ccc1N[C@H](CCN1CCOCC1)CSc1ccccc1	> 30000 nM	–	–	> 4000 nM	–	–	–	–	–	–
CN(C)CC[C@H](CSc1ccccc1)Nc1ccc(S(=O)(=O)Nc2cccc3cc(N4CCN(Cc5ccccc5-c5ccc(Cl)cc5)CC4)cnc23)cc1[N+](=O)[O-]	3950 nM	44 µM (≈ 36.8 µg/mL)	–	68 nM	–	–	–	–	–	–
CN(C)CC[C@H](CSc1ccccc1)Nc1ccc(S(=O)(=O)Nc2nn(C)c3nc(N4CCN(Cc5ccccc5-c5ccc(Cl)cc5)CC4)ncc23)cc1[N+](=O)[O-]	> 30000 nM	–	–	8500 nM	–	–	–	–	–	–
CN(C)CC[C@H](CSc1ccccc1)Nc1ccc(S(=O)(=O)Nc2nnc3cc(N4CCN(Cc5ccccc5-c5ccc(Cl)cc5)CC4)cnn23)cc1[N+](=O)[O-]	4800 nM	31 µM (≈ 25.7 µg/mL)	–	25 nM	8 nM	4	–	–	–	–
CN(C)CC[C@H](CSc1ccccc1)Nc1ccc(S(=O)(=O)NC2=NS(=O)(=O)c3cc(N4CCN(Cc5ccccc5-c5ccc(Cl)cc5)CC4)ccc32)cc1[N+](=O)[O-]	> 30000 nM	< 5 µM	–	17 nM	14 nM	–	761 nmol/h	0.09 L/kg	25 mL/min/kg	–
O=S(=O)(Nc1nnc2n1CCN(C1CCN(Cc3ccccc3-c3ccc(Cl)cc3)CC1)C2)c1ccc(N[C@H](CCN2CCOCC2)CSc2ccccc2)c(S(=O)(=O)C(F)(F)F)c1	15900 nM	9 µM (≈ 8.64 µg/mL)	–	317 nM	–	–	–	–	–	–
O=S(=O)(Nc1ncnc2c1CN(C1CCN(Cc3ccccc3-c3ccc(Cl)cc3)CC1)C2)c1ccc(N[C@H](CCN2CCOCC2)CSc2ccccc2)c(S(=O)(=O)C(F)(F)F)c1	107000 nM	70 µM (≈ 67 µg/mL)	–	740 nM	–	–	–	–	–	–
CN(C)CC[C@H](CSc1ccccc1)Nc1ccc(S(=O)(=O)Nc2nnc3n2CCN(C2CCN(Cc4ccccc4-c4ccc(Cl)cc4)CC2)CC3)cc1S(=O)(=O)C(F)(F)F	3470 nM	87 µM (≈ 81 µg/mL)	–	25 nM	5 nM	–	–	–	–	–
CN(C)CC[C@H](CSc1ccccc1)Nc1ccc(S(=O)(=O)Nc2ncnc3c2CCN(C2CCN(Cc4ccccc4-c4ccc(Cl)cc4)CC2)C3)cc1S(=O)(=O)C(F)(F)F	298 nM	64 µM (≈ 59.4 µg/mL)	24 nM	19 nM	7 nM	–	0.232 µM·h	8.6 L/kg	68 mL/min/kg	< 5%
CN(C)CC[C@H](CSc1ccccc1)Nc1ccc(S(=O)(=O)Nc2ncnc3c2CCN(C2CCN(Cc4cc(F)ccc4-c4ccc(Cl)cc4)CC2)C3)cc1S(=O)(=O)C(F)(F)F	197 nM	25 µM (≈ 23.7 µg/mL)	74 nM	33 nM	3 nM	–	–	–	–	–
CC(c1ccccc1-c1ccc(Cl)cc1)N1CCC(N2CCc3c(ncnc3NS(=O)(=O)c3ccc(N[C@H](CCN(C)C)CSc4ccccc4)c(S(=O)(=O)C(F)(F)F)c3)C2)CC1 (some centres not stated)	113 nM	31 µM (≈ 29.2 µg/mL)	115 nM	–	2 nM	–	0.19 µM·h	5.28 L/kg	89 mL/min/kg	–
CN(C)CC[C@H](CSc1ccccc1)Nc1ccc(S(=O)(=O)NC(=O)c2ccc(N3CCN(Cc4ccccc4-c4ccc(Cl)cc4)CC3)cc2)cc1[N+](=O)[O-] [ABT 737]	60 nM	7 µM (≈ 5.69 µg/mL)	–	–	–	–	–	–	–	–
